Measured values from ChEMBL document CHEMBL1949593, “Stilbene-chalcone hybrids: design, synthesis, and evaluation as a new class of antimalarial scaffolds that trigger cell death through stage specific apoptosis” (J Med Chem, 2012).
Activity calls are given as the source filed them. No cut-off for these calls is given here.

What was measured:
[1] = system: Plasmodium falciparum; experiment: Growth inhibition of ring stage chloroquine-sensitive Plasmodium falciparum 3D7 at 10 uM treated for 48 hrs following washout incubated for 48 hrs in drug free medium by Giemsa staining; type: functional, organism-based
Procedure, shortened: (§1)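 Highly synchronized 3D7 cultures were exposed by stage: rings 48 h, trophozoites 24 h, schizonts 8 h. After a media wash, cultures grew 48 h in drug-free complete RPMI, in triplicate. Giemsa smears were read by counting 3000 cells per stage; pycnotic parasites were scored nonviable. Inhibition is percent of drug-free control.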

[2] = system: Plasmodium falciparum; experiment: Antimalarial activity against ring stage chloroquine-sensitive Plasmodium falciparum 3D7 infected in human O positive erythrocytes after 48 hrs by SYBR green 1 fluorescence assay; type: functional, organism-based; conditions: 3D7, 48 h
Procedure, shortened: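 P. falciparum 3D7 in O+ human erythrocytes in complete RPMI with Albumax at 37 °C under 5% O2/5% CO2. Culture was sorbitol-synchronized to rings and plated at 2% hematocrit, 1% parasitemia. Drug range was 0–100 μM with 0.4% final DMSO, in triplicate. After 48 h, SYBR Green I fluorescence was read (ex 497/em 520 nm). IC50 was taken by visual matching of 50% growth inhibition.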

[3] = system: Plasmodium falciparum; experiment: Antimalarial activity against ring stage chloroquine-resistant Plasmodium falciparum Dd2 infected in human O positive erythrocytes after 48 hrs by SYBR green 1 fluorescence assay; type: functional, organism-based; conditions: Dd2, 48 h
Procedure, shortened: (§2)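 Ring-stage cultures were sorbitol-synchronized in O+ human erythrocytes in RPMI 1640 with 0.5% Albumax, hypoxanthine and gentamicin, then plated at 2% hematocrit and 1% parasitemia. Drugs were tested at 0–100 μM (final DMSO 0.4%) in triplicate for 48 h at 37 °C under 5% O2/5% CO2/90% N2. Read-out was SYBR Green I (ex 497/em 520 nm). IC50 was read visually as 50% growth inhibition, with chloroquine as control.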

[4] = system: Plasmodium falciparum; experiment: Antimalarial activity against ring stage chloroquine-resistant Plasmodium falciparum INDO infected in human O positive erythrocytes after 48 hrs by SYBR green 1 fluorescence assay; type: functional, organism-based; procedure, shortened: as §2
[5] = Resistance index, ratio of IC50 for ring stage chloroquine-resistant Plasmodium falciparum INDO to IC50 for ring stage chloroquine-sensitive Plasmodium falciparum 3D7; type: functional
[6] = Resistance index, ratio of IC50 for ring stage chloroquine-resistant Plasmodium falciparum Dd2 to IC50 for ring stage chloroquine-sensitive Plasmodium falciparum 3D7; type: functional
[7] = Therapeutic index, ratio of IC50 for human HeLa cells to IC50 for ring stage chloroquine-sensitive Plasmodium falciparum 3D7; type: cell-based; conditions: read-out: Ratio IC50
Procedure, shortened: (§3)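 HeLa or L929 fibroblasts were seeded at 10^4 cells per well in RPMI with 10% FBS, left overnight, then exposed 24 h at 37 °C, 5% CO2. MTT was added for 3 h; formazan was dissolved in DMSO and read at 570 nm. IC50 came from dose–response curves. Index = IC50(mammalian)/IC50(Pf 3D7, SYBR Green assay).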

[8] = Therapeutic index, ratio of IC50 for […] cells to IC50 for ring stage chloroquine-sensitive Plasmodium falciparum 3D7; type: cell-based; conditions: mouse, read-out: Ratio IC50; procedure, shortened: as §3
[9] = Inhibition of Plasmodium falciparum falcipain-2 using benzyloxycarbonyl-Phe-Arg-7-amino-4-methyl coumarin hydrochloride as substrate preincubated for 10 mins prior substrate addition by fluorimetric assay
Procedure, shortened: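 Recombinant falcipain-2 (2 μg) was preincubated 10 min at room temperature with or without compound, in triplicate. Buffer was 100 mM sodium acetate pH 5.5 with 10 mM DTT and 1% final DMSO. Z-Phe-Arg-AMC was then added at 10 μM final. AMC release was read at ex 355/em 460 nm. IC50 was taken by visual matching of 50% inhibition.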

[10] = system: Plasmodium falciparum; experiment: Antimalarial activity against chloroquine-sensitive Plasmodium falciparum 3D7 assessed as inhibition of schizonts growth at 10 uM treated for 8 hrs followed by washout measured after 48 hrs by Giemsa staining; type: functional, organism-based
Procedure, shortened: (§4)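 Highly synchronized 3D7 schizonts were exposed to drug for 8 h under normal culture conditions, alongside untreated controls. After a media wash, cultures were incubated for 48 h with or without drug. Giemsa-stained thin smears were examined microscopically for parasitemia and stage, and compared with control.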

[11] = system: Plasmodium falciparum; experiment: Antimalarial activity against chloroquine-sensitive Plasmodium falciparum 3D7 assessed as merozoites egress at 10 uM treated for 8 hrs followed by washout measured after 48 hrs by Giemsa staining; type: functional, organism-based; procedure, shortened: as §4
[12] = system: Plasmodium falciparum; experiment: Inhibition of RBC invasion of chloroquine-sensitive Plasmodium falciparum 3D7 schizonts at 10 uM treated for 8 hrs followed by washout measured after 48 hrs by Giemsa staining; type: functional, organism-based; procedure, shortened: as §4
[13] = system: Plasmodium falciparum; experiment: Growth inhibition of ring stage chloroquine-sensitive Plasmodium falciparum 3D7 at 10 uM treated for 24 hrs followed by washout measured after 72 hrs by Giemsa staining; type: functional, organism-based
Procedure, shortened: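 Synchronized 3D7 ring cultures were exposed for 18, 24 or 48 h, then washed free of drug. Cultures were kept under normal conditions to 96 h total. Giemsa-stained thin smears were read by counting 3000 cells; inhibition is relative to the matching drug-free control.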

[14] = system: Plasmodium falciparum; experiment: Growth inhibition of chloroquine-sensitive Plasmodium falciparum 3D7 trophozoites at 10 uM treated for 24 hrs followed by washout measured after 48 hrs by Giemsa staining; type: functional, organism-based; procedure, shortened: as §1
[15] = system: Plasmodium falciparum; experiment: Induction of apoptosis in chloroquine-sensitive Plasmodium falciparum 3D7 trophozoites assessed as nuclear condensation at 10 uM at 18 hrs by Giemsa staining; type: functional, organism-based
[16] = system: Plasmodium falciparum; experiment: Reduction in parasitemia of chloroquine-sensitive Plasmodium falciparum 3D7 trophozoites at 10 uM after 48 hrs by Giemsa staining; type: functional, organism-based
[17] = system: Plasmodium falciparum; experiment: Reduction in parasitemia of ring stage chloroquine-sensitive Plasmodium falciparum 3D7 at 10 uM after 48 hrs by Giemsa staining; type: functional, organism-based
[18] = system: Plasmodium falciparum; experiment: Induction of apoptosis in ring stage chloroquine-sensitive Plasmodium falciparum 3D7 assessed as chromatin fragmentation at 10 uM at 18 hrs by Hoechst 33342 staining; type: functional, organism-based
[19] = system: Plasmodium falciparum; experiment: Induction of apoptosis in chloroquine-sensitive Plasmodium falciparum 3D7 trophozoites assessed as chromatin fragmentation at 10 uM at 18 hrs by Hoechst 33342 staining; type: functional, organism-based
Procedure, shortened: (§5)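 3D7 trophozoite cultures were treated 18 or 24 h, and ring cultures 24, 42 or 48 h. Parasites were stained with Hoechst 33342 for 10 min at room temperature, washed with PBS, and smeared. Condensed or fragmented chromatin (blue, 460 nm) was viewed by fluorescence microscopy.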

[20] = system: Plasmodium falciparum; experiment: Induction of apoptosis in ring stage chloroquine-sensitive Plasmodium falciparum 3D7 assessed as chromatin condensation at 10 uM at 18 hrs by Hoechst 33342 staining; type: functional, organism-based
[21] = system: Plasmodium falciparum; experiment: Induction of apoptosis in chloroquine-sensitive Plasmodium falciparum 3D7 trophozoites assessed as chromatin condensation at 10 uM at 18 hrs by Hoechst 33342 staining; type: functional, organism-based; procedure, shortened: as §5
[22] = system: Plasmodium falciparum; experiment: Induction of internucleosomal fragmentation in chloroquine-sensitive Plasmodium falciparum 3D7 trophozoites at 10 uM at 24 hrs by Hoechst 33342 staining; type: functional, organism-based; procedure, shortened: as §5
[23] = system: Plasmodium falciparum; experiment: Induction of internucleosomal fragmentation in ring stage chloroquine-sensitive Plasmodium falciparum 3D7 at 10 uM at 24 hrs by Hoechst 33342 staining; type: functional, organism-based; procedure, shortened: as §5
[24] = system: Plasmodium falciparum; experiment: Induction of apoptosis in ring stage chloroquine-sensitive Plasmodium falciparum 3D7 assessed as disruption of mitochondrial membrane potential at 10 uM by JC-1 staining; type: functional, organism-based
Procedure, shortened: (§6)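 3D7 ring cultures were treated 24, 42 or 48 h, and trophozoite cultures 18 or 24 h. Parasites were stained with JC-1 for 20 min at 37 °C and viewed as wet mounts by fluorescence microscopy. Red-orange aggregate signal (590 nm) indicates intact ΔΨm; green monomer signal (525 nm) indicates dissipation.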

[25] = system: Plasmodium falciparum; experiment: Induction of apoptosis in chloroquine-sensitive Plasmodium falciparum 3D7 trophozoites assessed as disruption of mitochondrial membrane potential at 10 uM by JC-1 staining; type: functional, organism-based; procedure, shortened: as §6
[26] = system: Plasmodium falciparum; experiment: Growth inhibition of ring stage chloroquine-sensitive Plasmodium falciparum 3D7 at 10 uM treated for 48 hrs following washout incubated for 48 hrs in drug free medium by SYBR green 1-based fluorescence assay; type: functional, organism-based
Procedure, shortened: (§7)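 Stage-specific exposure of synchronized 3D7: rings 48 h, trophozoites 24 h, schizonts 8 h. Drug was removed by media wash and cultures grew 48 h drug-free, in a separate triplicate set. Growth was read by SYBR Green I fluorescence and expressed as percent inhibition relative to drug-free control.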

[27] = system: Plasmodium falciparum; experiment: Growth inhibition of chloroquine-sensitive Plasmodium falciparum 3D7 trophozoites at 10 uM treated for 24 hrs following washout incubated for 48 hrs in drug free medium by SYBR green 1-based fluorescence assay; type: functional, organism-based; procedure, shortened: as §7
[28] = system: Plasmodium falciparum; experiment: Growth inhibition of chloroquine-sensitive Plasmodium falciparum 3D7 schizonts at 10 uM treated for 8 hrs following washout incubated for 48 hrs in drug free medium by Giemsa staining; type: functional, organism-based; procedure, shortened: as §1
[29] = system: Plasmodium falciparum; experiment: Growth inhibition of chloroquine-sensitive Plasmodium falciparum 3D7 schizonts at 10 uM treated for 8 hrs following washout incubated for 48 hrs in drug free medium by SYBR green 1-based fluorescence assay; type: functional, organism-based; procedure, shortened: as §7
[30] = system: Plasmodium falciparum; experiment: Induction of apoptosis in ring stage chloroquine-sensitive Plasmodium falciparum 3D7 assessed as nuclear condensation at 10 uM at 24 hrs by Giemsa staining

COc1cc(OC)c(OC)cc1/C=C/C(=O)c1ccc(/C=C/c2cc(OC)c(OC(C)=O)c(OC)c2)cc1
growth inhibition (GI) [1]: Active | IC50 [2]: 2200 nM | IC50 [3]: 2200 nM | IC50 [4]: 1980 nM | Ratio IC50 [5]: 0.9 | Ratio IC50 [6]: 1 | selectivity ratio [7]: > 45.5 | selectivity ratio [8]: > 45.5 | IC50 [9]: 25 µM | growth inhibition (GI) [10]: inactive | inhibition [11]: inactive | inhibition [12]: inactive | growth inhibition (GI) [13]: Active | growth inhibition (GI) [14]: Active | Activity [15]: Active | Activity [16]: Active | Activity [17]: Active | Activity [18]: Active | Activity [19]: Active | Activity [20]: Active | Activity [21]: Active | Activity [22]: Active | Activity [23]: inactive | Activity [24]: Active | Activity [25]: Active | growth inhibition (GI) [26]: Active | growth inhibition (GI) [27]: Active | growth inhibition (GI) [28]: inactive | growth inhibition (GI) [29]: inactive | Activity [30]: Active
